Legend:
[1] = system: Rattus norvegicus; assay: Presynaptic activity at the level of DA metabolism was determined at dose 45 umol/kg on striatal level of DOPAC; type: functional
Outline: (§1)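 Female Wistar rats given 45 μmol/kg sc; striatal DOPAC and HVA measured by HPLC with electrochemical detection, compared with saline controls by Student's t test.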

[2] = system: Rattus norvegicus; assay: Presynaptic activity at the level of DA metabolism was determined at dose 45 umol/kg on striatal level of HVA; type: functional; outline: as §1
[3] = species on record: Rattus norvegicus; assay: Dopa accumulation was evaluated in corpus striatum of male Sprague-Dawley rat; type: functional
Outline: (§2)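 Male Sprague-Dawley rats, 200–300 g; drug in saline given sc after NSD 1015 decarboxylase inhibition; Dopa measured by HPLC with electrochemical detection. Dose-response curves from four to six dose levels per substance and brain area; ED50 estimated as the dose giving half-maximal decrease of Dopa level.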

[4] = species on record: Rattus norvegicus; assay: Dopa accumulation was evaluated in limbic system of male Sprague-Dawley rat; type: functional; outline: as §2
[5] = system: Rattus norvegicus; assay: Motor activity effect in reserpinized rat at 13 umol/kg, sc expressed as accumulation counts 0-30 min after treatment; type: functional
[6] = system: Rattus norvegicus; assay: Level of compound in rat striatum at dose 45 umol/kg administered subcutaneously.; type: functional, organism-based
Outline: (§3)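 Female Wistar rats (170–200 g) given 45 μmol/kg ip or sc, killed 60 min later. Striatum, cerebellum and cortex were frozen and homogenised in 0.1 M perchloric acid, purified on Sephadex G10 and analysed by HPLC-ECD. O-methyl metabolite was read at 27% methanol and 750 mV. Values pmol/g tissue, n = 3.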

[7] = system: Rattus norvegicus; assay: Level of compound in rat intraperitoneally; type: functional, organism-based
[8] = system: Rattus norvegicus; assay: Level of compound 5 in rat cerebellum at dose 45 umol/kg administered intraperitoneally; type: functional, organism-based; outline: as §3
[9] = system: Rattus norvegicus; assay: Level of compound 5 in rat cerebellum at dose 45 umol/kg administered subcutaneously; type: functional, organism-based; outline: as §3
[10] = system: Rattus norvegicus; assay: Level of compound 5 in rat cortex at dose 45 umol/kg administered intraperitoneally; type: functional, organism-based; outline: as §3
[11] = system: Rattus norvegicus; assay: Level of compound 5 in rat cortex at dose 45 umol/kg administered subcutaneously; type: functional, organism-based; outline: as §3
[12] = system: Rattus norvegicus; assay: Level of compound 5 in rat intraperitoneally; type: functional, organism-based; outline: as §3
[13] = system: Rattus norvegicus; assay: Level of compound 5 in rat striatum at dose 45 umol/kg administered subcutaneously; type: functional, organism-based; outline: as §3
[14] = system: Rattus norvegicus; assay: Level of compound in rat cerebellum at dose 45 umol/kg administered intraperitoneally; type: functional, organism-based; outline: as §3
[15] = system: Rattus norvegicus; assay: Level of compound in rat cerebellum at dose 45 umol/kg administered subcutaneously; type: functional, organism-based; outline: as §3
[16] = system: Rattus norvegicus; assay: Level of compound in rat cortex at dose 45 umol/kg administered intraperitoneally; type: functional, organism-based; outline: as §3
[17] = system: Rattus norvegicus; assay: Level of compound in rat cortex at dose 45 umol/kg administered subcutaneously; type: functional, organism-based; outline: as §3
[18] = system: Rattus norvegicus; assay: Motor activity effect in reserpinized rat with tropolone pretreatment at 50 umol/kg, ip expressed as accumulation counts 0-30 min after treatment; type: functional
Outline: (§4)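 Male Sprague-Dawley rats given reserpine 5 mg/kg ip 18 h before; some also given tropolone 50 mg/kg 30 min before. Compound given sc in the neck, or ip where stated. Locomotion recorded by photocell motility meters, one rat per cage, as accumulated counts over 0–30 min, mean ± SEM.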

[19] = system: Rattus norvegicus; assay: Motor activity effect in reserpinized rat at 213 umol/kg, sc expressed as accumulation counts 0-30 min after treatment; type: functional
[20] = system: Rattus norvegicus; assay: Motor activity effect in reserpinized rat with tropolone pretreatment at 10 umol/kg, ip expressed as accumulation counts 0-30 min after treatment; type: functional; outline: as §4
[21] = system: Rattus norvegicus; assay: Level of compound in rat striatum at dose 45 umol/kg administered subcutaneously; type: functional, organism-based; outline: as §3
[22] = Michaelis-Menten constant was measured against adenylate cyclase stimulation of cAMP formation in striatal homogenates; type: ADME, tissue-based; conditions: tissue homogenate
[23] = system: catechol-O-methyl transferase; assay: Michaelis-Menten constant was measured for O-methylation (probably meta) by catechol-O-methyl transferase; type: ADME
Outline: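 Crude rat liver COMT (105000g supernatant) at 37°C for 15 min with 0.1–0.00125 mM substrate, S-adenosyl-L-methionine, 10 mM MgCl2 and 50 mM phosphate pH 7.4 (final). Reaction stopped with perchloric acid; O-methyl product measured by HPLC-ECD. Km from Lineweaver-Burk plots, four experiments, each concentration in triplicate.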

[24] = target: D(1A) dopamine receptor (Rattus norvegicus, UniProt P18901); assay: In vitro affinity against Dopamine receptor D1 using [3H]SCH-23390 radioligand in rat striatal homogenate.
Sequence of D(1A) dopamine receptor (P18901 whole entry): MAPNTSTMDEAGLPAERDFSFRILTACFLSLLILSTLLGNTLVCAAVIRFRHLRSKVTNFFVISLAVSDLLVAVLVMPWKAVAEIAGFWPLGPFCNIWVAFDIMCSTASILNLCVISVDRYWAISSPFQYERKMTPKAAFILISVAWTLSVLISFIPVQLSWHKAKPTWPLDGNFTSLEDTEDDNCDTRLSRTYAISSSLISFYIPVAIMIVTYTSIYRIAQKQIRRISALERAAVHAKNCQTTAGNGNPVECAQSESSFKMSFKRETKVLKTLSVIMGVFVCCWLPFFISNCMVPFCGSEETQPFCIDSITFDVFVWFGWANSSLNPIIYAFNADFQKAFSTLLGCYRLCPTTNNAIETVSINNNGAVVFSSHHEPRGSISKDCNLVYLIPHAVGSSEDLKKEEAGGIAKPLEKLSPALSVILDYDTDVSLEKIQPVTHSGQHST

[25] = target: D(2) dopamine receptor (Rattus norvegicus, UniProt P61169); assay: In vitro affinity against Dopamine receptor D2 using [3H]DP-5,6-ADTN radioligand in rat striatal homogenate.
Sequence of D(2) dopamine receptor (P61169 whole entry): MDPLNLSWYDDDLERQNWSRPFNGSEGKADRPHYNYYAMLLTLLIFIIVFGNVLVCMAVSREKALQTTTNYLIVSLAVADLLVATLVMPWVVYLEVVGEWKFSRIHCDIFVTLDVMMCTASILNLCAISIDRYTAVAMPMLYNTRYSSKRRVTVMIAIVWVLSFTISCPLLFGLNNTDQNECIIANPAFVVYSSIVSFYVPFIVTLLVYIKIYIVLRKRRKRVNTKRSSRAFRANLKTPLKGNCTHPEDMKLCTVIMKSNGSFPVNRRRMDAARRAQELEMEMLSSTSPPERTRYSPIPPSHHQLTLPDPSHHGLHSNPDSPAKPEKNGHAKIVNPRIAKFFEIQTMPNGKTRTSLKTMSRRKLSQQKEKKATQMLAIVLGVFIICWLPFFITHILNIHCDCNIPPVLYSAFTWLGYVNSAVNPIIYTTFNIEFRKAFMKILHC

[26] = system: Rattus norvegicus; assay: Motor activity effect in reserpinized rat at 50 umol/kg, sc expressed as accumulation counts 0-30 min after treatment; type: functional; outline: as §4
[27] = system: Rattus norvegicus; assay: Motor activity effect in reserpinized rat with tropolone pretreatment at 5 umol/kg, sc expressed as accumulation counts 0-30 min after treatment; type: functional; outline: as §4
[28] = system: Rattus norvegicus; assay: Level of compound in rat striatum in the absence of tropolone at dose 40 umol/kg; type: functional, organism-based
Outline: (§5)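 Female Wistar rats (170–200 g), compound sc in saline (1 mL/kg), killed 60 min later, with or without tropolone (50 mg/kg ip) before dosing. Striatum, cerebellum and cortex were extracted in perchloric acid, cleaned on Sephadex G10 and analysed by HPLC-ECD (pH 4.0, 15% methanol, 600 mV). Recovery-corrected, n = 3.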

[29] = system: Rattus norvegicus; assay: Level of compound in rat striatum by pretreatment of tropolone (50 mg/kg, ip, 30min) at dose 40 umol/kg; type: functional, organism-based; outline: as §5
[30] = system: Rattus norvegicus; assay: Level of compound in rat cortex in the absence of tropolone at dose 40 umol/kg; type: functional, organism-based; outline: as §5
[31] = system: Rattus norvegicus; assay: Level of compound in rat cortex in the absence of tropolone at dose 8 umol/kg; type: functional, organism-based; outline: as §5
[32] = system: Rattus norvegicus; assay: Level of compound in rat striatum at dose 40 umol/kg; type: functional, organism-based; outline: as §5
[33] = system: Rattus norvegicus; assay: Level of compound in rat striatum at dose 8 umol/kg; type: functional, organism-based; outline: as §5
[34] = system: Rattus norvegicus; assay: Level of compound in rat striatum by pretreatment of tropolone (50 mg/kg, ip, 30min) at dose 8 umol/kg; type: functional, organism-based; outline: as §5
[35] = system: Rattus norvegicus; assay: Level of compound in rat cerebellum at dose 40 umol/kg; type: functional, organism-based; outline: as §5
[36] = system: Rattus norvegicus; assay: Level of compound in rat cerebellum at dose 8 umol/kg; type: functional, organism-based; outline: as §5
[37] = system: Rattus norvegicus; assay: Level of compound in rat cerebellum by pretreatment of tropolone (50 mg/kg, ip, 30min) at dose 8 umol/kg; type: functional, organism-based; outline: as §5
[38] = system: Rattus norvegicus; assay: Level of compound in rat cerebellum in the absence of tropolone at dose 40 umol/kg; type: functional, organism-based; outline: as §5
[39] = system: Rattus norvegicus; assay: Level of compound in rat cerebellum in the absence of tropolone at dose 8 umol/kg; type: functional, organism-based; outline: as §5
[40] = system: Rattus norvegicus; assay: Level of compound in rat cortex at dose 40 umol/kg; type: functional, organism-based; outline: as §5
[41] = system: Rattus norvegicus; assay: Level of compound in rat cortex at dose 8 umol/kg; type: functional, organism-based; outline: as §5
[42] = system: Rattus norvegicus; assay: Level of compound in rat cortex by pretreatment of tropolone (50 mg/kg, ip, 30min) at dose 40 umol/kg; type: functional, organism-based; outline: as §5
[43] = system: Rattus norvegicus; assay: Level of compound in rat cortex by pretreatment of tropolone (50 mg/kg, ip, 30min) at dose 8 umol/kg; type: functional, organism-based; outline: as §5
[44] = species on record: Rattus norvegicus; assay: Maximal cAMP production in rat striatal homogenates.; type: functional
Outline: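 cAMP formation in rat striatal homogenates was read with an automated adenylate cyclase assay.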

[45] = Ratio of Vmax/Km was measured; type: ADME
Outline: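 Crude COMT from rat liver (KCl homogenate, 105000g supernatant). Incubated at 37 °C in 50 mM phosphate buffer pH 7.4 with 10 mM MgCl2, S-adenosyl-L-methionine ([…] as printed), and substrate at 0.1–0.00125 mM (final concentrations), 15 min. Stopped with perchloric acid; the O-methylated product was measured by HPLC-electrochemical detection. Km and Vmax from Lineweaver-Burk plots of four experiments, each concentration run in triplicate.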

[46] = system: Rattus norvegicus; assay: Level of compound in rat cerebellum by pretreatment of tropolone (50 mg/kg, ip, 30min) at dose 40 umol/kg; type: functional, organism-based; outline: as §5

CCCN1CCC[C@H](c2cccc(O)c2)C1
Control [1]: 50% | Control [2]: 32% | ED50 [3]: 1.3 µmol/kg | ED50 [4]: 1 µmol/kg | Motor activity [5]: 78 | Level [6]: 17600 pmol/g | Level [7]: 7040 pmol/g | Level [8]: 98 pmol/g | Level [9]: 114 pmol/g | Level [10]: 243 pmol/g | Level [11]: 211 pmol/g | Level [12]: 151 pmol/g | Level [13]: 93 pmol/g | Level [14]: 4910 pmol/g | Level [15]: 15200 pmol/g | Level [16]: 7410 pmol/g | Level [17]: 18300 pmol/g

CCCN1CCC[C@@H](c2cccc(O)c2)C1 [PRECLAMOL]
Control [1]: 118% | Control [2]: 123% | ED50 [3]: 1.7 µmol/kg | ED50 [4]: 0.8 µmol/kg | Motor activity [18]: 77 | Motor activity [19]: 12 | Motor activity [20]: 23 | Level [7]: 5380 pmol/g | Level [21]: 20300 pmol/g | Level [8]: 104 pmol/g | Level [9]: 174 pmol/g | Level [10]: 280 pmol/g | Level [11]: 243 pmol/g | Level [12]: 174 pmol/g | Level [13]: 89 pmol/g | Level [14]: 3430 pmol/g | Level [15]: 16100 pmol/g | Level [16]: 5790 pmol/g | Level [17]: 21100 pmol/g

CCCN1CCC[C@H](c2ccc(O)c(O)c2)C1
Km [22]: 65 µM | Km [23]: 121 µM | Ki [24]: 57.8 µM | Ki [25]: 0.011 µM | Control [1]: 65% | Control [2]: 49% | ED50 [3]: 7 µmol/kg | ED50 [4]: 6.2 µmol/kg | Motor activity [26]: 24 | Motor activity [27]: 20 | Level [28]: 112 pmol/g | Level [29]: 5850 pmol/g | Level [30]: 227 pmol/g | Level [31]: 18 pmol/g | Level [32]: 6000 pmol/g | Level [33]: 1620 pmol/g | Level [34]: 1380 pmol/g | Level [35]: 4340 pmol/g | Level [36]: 1550 pmol/g | Level [37]: 1910 pmol/g | Level [38]: 150 pmol/g | Level [39]: 22 pmol/g | Level [40]: 9540 pmol/g | Level [41]: 2750 pmol/g | Level [42]: 8470 pmol/g | Level [43]: 2050 pmol/g | Production (pM (mg of protein)-1) [44]: 46 | Ratio [45]: 346 | Level [46]: 7200 pmol/g

Reference: ChEMBL document CHEMBL1123228, “Enantiomers of 3-(3,4-dihydroxyphenyl)- and 3-(3-hydroxyphenyl)-N-n-propylpiperidine: central pre- and postsynaptic dopaminergic effects and pharmacokinetics” (J Med Chem, 1986)
